Assay results: ChEMBL document CHEMBL1146217, “Growth inhibition of Mycobacterium bovis, Mycobacterium tuberculosis and Mycobacterium avium in vitro: effect of 1-beta-D-2'-arabinofuranosyl and 1-(2'-deoxy-2'-fluoro-beta-D-2'-ribofuranosyl) pyrimidine nucleoside analogs” (J Med Chem, 2007)
Values after ≈ are worked out from the molar mass of the structure shown.

Tests used:
[1] = tested on: Mycobacterium tuberculosis; test: Antimycobacterial activity against Mycobacterium tuberculosis H37Ra at 100 ug/mL by microplate Alamar blue assay; format: functional
In short: (§1)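 MABA with M. bovis BCG, M. tuberculosis H37Ra or M. avium ATCC 25291. DMSO stocks (10 mg/mL) diluted in 7H9GC; final inoculum 2.5 × 10⁵ CFU/mL. Incubated 6 days, then alamar blue plus Tween 80 added and read by fluorescence after about 24 h. […]. Tested in triplicate at 100, 50, 10 and 1 µg/mL; two experiments, mean reported.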

[2] = tested on: Mycobacterium tuberculosis; test: Antimycobacterial activity against Mycobacterium tuberculosis H37Ra at 50 ug/mL by microplate Alamar blue assay; format: functional; in short: as §1
[3] = tested on: Mycobacterium tuberculosis; test: Antimycobacterial activity against Mycobacterium tuberculosis H37Ra at 10 ug/mL by microplate Alamar blue assay; format: functional; in short: as §1
[4] = tested on: Mycobacterium tuberculosis; test: Antimycobacterial activity against Mycobacterium tuberculosis H37Ra at 1ug/mL by microplate Alamar blue assay; format: functional; in short: as §1
[5] = tested on: Mycobacterium tuberculosis; test: Antimycobacterial activity against Mycobacterium tuberculosis H37Ra by microplate Alamar blue assay; format: functional
In short: (§2)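 Same alamar blue microplate setup (7H9GC, 2.5 × 10⁵ CFU/mL, 6 days, then dye read after about 24 h), using 2-fold compound dilutions. MIC90 is the lowest concentration giving about 90% inhibition relative to bacteria-only wells after background subtraction. Visual MIC is the lowest concentration preventing the blue-to-pink change.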

Mycobacterium avium [6] = test: Antimycobacterial activity against Mycobacterium avium ATCC 25291 at 100 ug/mL by microplate Alamar blue assay; format: functional; in short: as §1
Mycobacterium avium [7] = test: Antimycobacterial activity against Mycobacterium avium ATCC 25291 at 50 ug/mL by microplate Alamar blue assay; format: functional; in short: as §1
Mycobacterium avium [8] = test: Antimycobacterial activity against Mycobacterium avium ATCC 25291 by microplate Alamar blue assay; format: functional; in short: as §2
Escherichia coli [9] = test: Antibacterial activity against Escherichia coli ATCC 25922 after 16 to 20 hrs by broth microdilution method; format: functional; settings: for MIC: Escherichia coli, ATCC 25922
In short: (§3)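 Broth microdilution MIC. Exponentially growing bacteria diluted in sterile liquid medium to a final inoculum of 1 × 10⁴ CFU/mL. Cultured with compound dilutions for 16-20 h; compounds tested at 100, 50, 10 and 1 µg/mL. MIC taken as the concentration giving 100% inhibition of bacterial growth.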

Klebsiella aerogenes [10] = test: Antibacterial activity against Enterobacter aerogenes after 16 to 20 hrs by broth microdilution method; format: functional; settings: for MIC: Klebsiella aerogenes; in short: as §3
Proteus vulgaris = test: Antibacterial activity against Proteus vulgaris ATCC 49132 after 16 to 20 hrs by broth microdilution method; format: functional; in short: as §3
Pseudomonas aeruginosa [11] = test: Antibacterial activity against Pseudomonas aeruginosa […] after 16 to 20 hrs by broth microdilution method; format: functional; settings: for MIC: Pseudomonas aeruginosa, ATCC 13048; in short: as §3
Salmonella typhimurium [12] = test: Antibacterial activity against Salmonella Typhimurium after 16 to 20 hrs by broth microdilution method; format: functional, Salmonella enterica subsp. enterica serovar Typhimurium; settings: for MIC: Salmonella enterica; in short: as §3
[13] = tested on: Staphylococcus epidermidis; test: Antibacterial activity against Staphylococcus epidermidis ATCC 14990 after 16 to 20 hrs by broth microdilution method; format: functional; settings: for MIC: Staphylococcus epidermidis, ATCC 14990; in short: as §3
Staphylococcus aureus [14] = test: Antibacterial activity against Staphylococcus aureus ATCC 25923 after 16 to 20 hrs by broth microdilution method; format: functional; settings: for MIC: Staphylococcus aureus, ATCC 25923; in short: as §3
Bacillus subtilis [15] = test: Antibacterial activity against Bacillus subtilis ATCC 6633 after 16 to 20 hrs by broth microdilution method; format: functional; settings: for MIC: Bacillus subtilis, ATCC 6633; in short: as §3
Listeria monocytogenes [16] = test: Antibacterial activity Listeria monocytogenes ATCC 15313 after 16 to 20 hrs by broth microdilution method; format: functional; settings: for MIC: Listeria monocytogenes, ATCC 15313; in short: as §3
Streptococcus pyogenes [17] = test: Antibacterial activity Streptococcus pyogenes ATCC 19615 after 16 to 20 hrs by broth microdilution method; format: functional; settings: for MIC: Streptococcus pyogenes, ATCC 19615; in short: as §3
Streptococcus pneumoniae = test: Antibacterial activity Streptococcus pneumoniae ATCC 49619 after 16 to 20 hrs by broth microdilution method; format: functional; settings: for MIC: Streptococcus pneumoniae, ATCC 49619; in short: as §3
Enterococcus faecalis = test: Antibacterial activity Enterococcus faecalis ATCC 29212 after 16 to 20 hrs by broth microdilution method; format: functional; settings: for MIC: Enterococcus faecalis, ATCC 29212; in short: as §3
Vero = test: Toxicity against Vero cells after 3 days by MTT test; format: cell-based; settings: chlorocebus sabaeus, 72 h
In short: (§4)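 MTT viability assay. Vero or HFF cells seeded at 2.5 × 10⁵ cells/well and left to attach 6-8 h. Exposed to compound at 100, 50, 25, 12.5, 6.3 and 1.5 µg/mL for 3 days at 37 °C, with a DMSO control. MTT added for 4 h, then solubilized overnight; absorbance read at 560-650 nm.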

[18] = Toxicity against human foreskin fibroblast cells after 3 days by MTT test; format: cell-based; in short: as §4
Mycobacterium avium [19] = test: Antimycobacterial activity against Mycobacterium avium ATCC 25291 at 2 ug/mL by microplate Alamar blue assay; format: functional
Escherichia coli [20] = test: Antibacterial activity against Escherichia coli ATCC 25922 at 1 ug/ml after 16 to 20 hrs by broth microdilution method; format: functional
Klebsiella aerogenes [21] = test: Antibacterial activity against Enterobacter aerogenes at 1 ug/ml after 16 to 20 hrs by broth microdilution method; format: functional
Pseudomonas aeruginosa [22] = test: Antibacterial activity against Pseudomonas aeruginosa […] at 1 ug/ml after 16 to 20 hrs by broth microdilution method; format: functional
Salmonella typhimurium [23] = test: Antibacterial activity against Salmonella Typhimurium at 1 ug/ml after 16 to 20 hrs by broth microdilution method; format: functional, Salmonella enterica subsp. enterica serovar Typhimurium; settings: Salmonella enterica
[24] = tested on: Staphylococcus epidermidis; test: Antibacterial activity against Staphylococcus epidermidis ATCC 14990 at 1 ug/ml after 16 to 20 hrs by broth microdilution method; format: functional
Staphylococcus aureus [25] = test: Antibacterial activity against Staphylococcus aureus ATCC 25923 at 1 ug/ml after 16 to 20 hrs by broth microdilution method; format: functional
Bacillus subtilis [26] = test: Antibacterial activity against Bacillus subtilis ATCC 6633 at 1 ug/ml after 16 to 20 hrs by broth microdilution method; format: functional
Listeria monocytogenes [27] = test: Antibacterial activity Listeria monocytogenes ATCC 15313 at 1 ug/ml after 16 to 20 hrs by broth microdilution method; format: functional
Streptococcus pyogenes [28] = test: Antibacterial activity Streptococcus pyogenes ATCC 19615 at 1 ug/ml after 16 to 20 hrs by broth microdilution method; format: functional

| Structure (SMILES) | inhibition at 100 µg/mL [1] | inhibition at 50 µg/mL [2] | inhibition at 10 µg/mL [3] | inhibition at 1 µg/mL [4] | MIC90 [5] | inhibition at 100 µg/mL (Mycobacterium avium [6]) | inhibition at 50 µg/mL (Mycobacterium avium [7]) | MIC90 (Mycobacterium avium [8]) | MIC (Escherichia coli [9]) | MIC (Klebsiella aerogenes [10]) | MIC (Proteus vulgaris) | MIC (Pseudomonas aeruginosa [11]) | MIC (Salmonella typhimurium [12]) | Inhibition [13] | MIC [13] | Inhibition (Staphylococcus aureus [14]) | Inhibition (Listeria monocytogenes [16]) | Inhibition (Streptococcus pyogenes [17]) | CC10 (Vero) | CC50 at 72 h [18] | also measured |
| --- | --- | --- | --- | --- | --- | --- | --- | --- | --- | --- | --- | --- | --- | --- | --- | --- | --- | --- | --- | --- | --- |
| CCCCCCCCCCC#Cc1cn([C@@H]2O[C@H](CO)[C@@H](O)[C@H]2F)c(=O)[nH]c1=O | 100% | 100% | 100% | 70% | 1 µg/mL (≈ 2.44 µM) | 100% | 50% | 50 µg/mL (≈ 122 µM) | > 100 µg/mL | > 100 µg/mL | > 100 µg/mL | > 100 µg/mL | > 100 µg/mL | 100% | 100 µg/mL (≈ 244 µM) | 100% | 100% | 100% | > 100 µg/mL | > 100 µg/mL | MIC (Staphylococcus aureus [14]): 100 µg/mL (≈ 244 µM); MIC (Bacillus subtilis [15]): > 100 µg/mL; MIC (Listeria monocytogenes [16]): 100 µg/mL (≈ 244 µM); MIC (Streptococcus pyogenes [17]): 100 µg/mL (≈ 244 µM); Inhibition (Streptococcus pneumoniae): 100%; MIC (Streptococcus pneumoniae): 100 µg/mL (≈ 244 µM); Inhibition (Enterococcus faecalis): 100%; MIC (Enterococcus faecalis): 100 µg/mL (≈ 244 µM) |
| CCCCCCCCCCCC#Cc1cn([C@@H]2O[C@H](CO)[C@@H](O)[C@H]2F)c(=O)[nH]c1=O | 100% | 100% | 100% | 90% | 1 µg/mL (≈ 2.36 µM) | 100% | 50% | 50 µg/mL (≈ 118 µM) | > 100 µg/mL | > 100 µg/mL | > 100 µg/mL | > 100 µg/mL | > 100 µg/mL | 100% | 100 µg/mL (≈ 236 µM) | 100% | 100% | 100% | > 100 µg/mL | > 100 µg/mL | MIC (Staphylococcus aureus [14]): 100 µg/mL (≈ 236 µM); MIC (Bacillus subtilis [15]): > 100 µg/mL; MIC (Listeria monocytogenes [16]): 100 µg/mL (≈ 236 µM); MIC (Streptococcus pyogenes [17]): 100 µg/mL (≈ 236 µM); Inhibition (Streptococcus pneumoniae): 100%; MIC (Streptococcus pneumoniae): 100 µg/mL (≈ 236 µM); Inhibition (Enterococcus faecalis): 100%; MIC (Enterococcus faecalis): 100 µg/mL (≈ 236 µM) |
| CCCCCCCCCCC#Cc1cn([C@@H]2O[C@H](CO)[C@@H](O)[C@@H]2O)c(=O)[nH]c1=O | 100% | 100% | 100% | 75% | 1 µg/mL (≈ 2.45 µM) | 100% | 55% | 50 µg/mL (≈ 122 µM) |  |  |  |  |  |  |  |  |  |  | > 100 µg/mL | > 100 µg/mL |  |
| CCCCCCCCC#Cc1cn([C@@H]2O[C@H](CO)[C@@H](O)[C@H]2F)c(=O)[nH]c1=O | 100% | 100% | 50% | 25% | 50 µg/mL (≈ 131 µM) | 50% |  |  | > 100 µg/mL | > 100 µg/mL | > 100 µg/mL | > 100 µg/mL | > 100 µg/mL | 100% | 100 µg/mL (≈ 261 µM) | 100% | 100% | 100% | > 100 µg/mL | > 100 µg/mL | MIC (Staphylococcus aureus [14]): 100 µg/mL (≈ 261 µM); MIC (Bacillus subtilis [15]): > 100 µg/mL; MIC (Listeria monocytogenes [16]): 100 µg/mL (≈ 261 µM); MIC (Streptococcus pyogenes [17]): 100 µg/mL (≈ 261 µM); Inhibition (Streptococcus pneumoniae): 100%; MIC (Streptococcus pneumoniae): 100 µg/mL (≈ 261 µM); Inhibition (Enterococcus faecalis): 100%; MIC (Enterococcus faecalis): 100 µg/mL (≈ 261 µM) |
| CC[C@H]1OC(=O)[C@H](C)[C@@H](O[C@H]2C[C@@](C)(OC)[C@@H](O)[C@H](C)O2)[C@H](C)[C@@H](O[C@@H]2O[C@H](C)C[C@H](N(C)C)[C@H]2O)[C@](C)(OC)C[C@@H](C)C(=O)[C@H](C)[C@@H](O)[C@]1(C)O [CLARITHROMYCIN] |  |  |  |  |  |  |  | 2 µg/mL (≈ 2.67 µM) |  |  |  |  |  |  |  |  |  |  |  |  | inhibition at 2 µg/mL (Mycobacterium avium [19]): 95% |
| CO[C@H]1/C=C/O[C@@]2(C)Oc3c(C)c(O)c4c(O)c(c(/C=N/N5CCN(C)CC5)c(O)c4c3C2=O)NC(=O)/C(C)=C\C=C\[C@H](C)[C@H](O)[C@@H](C)[C@@H](O)[C@@H](C)[C@H](OC(C)=O)[C@@H]1C [RIFAMPIN] |  |  |  |  | 0.5 µg/mL (≈ 0.608 µM) |  |  | 2 µg/mL (≈ 2.43 µM) | 100 µg/mL (≈ 122 µM) | > 100 µg/mL | > 100 µg/mL | > 100 µg/mL | > 100 µg/mL | 100% |  | 100% | 100% | 100% |  |  | inhibition at 2 µg/mL (Mycobacterium avium [19]): 90%; Inhibition (Escherichia coli [9]): 100%; Inhibition (Klebsiella aerogenes [10]): 100%; Inhibition (Pseudomonas aeruginosa [11]): 100%; Inhibition (Salmonella typhimurium [12]): 100%; Inhibition (Bacillus subtilis [15]): 100%; inhibition at 1 µg/mL (Escherichia coli [20]): 100%; inhibition at 1 µg/mL (Klebsiella aerogenes [21]): 100%; inhibition at 1 µg/mL (Pseudomonas aeruginosa [22]): 100%; inhibition at 1 µg/mL (Salmonella typhimurium [23]): 100%; inhibition at 1 µg/mL [24]: 100%; inhibition at 1 µg/mL (Staphylococcus aureus [25]): 100%; inhibition at 1 µg/mL (Bacillus subtilis [26]): 100%; inhibition at 1 µg/mL (Listeria monocytogenes [27]): 100%; inhibition at 1 µg/mL (Streptococcus pyogenes [28]): 100% |
